Assays:
[1] = molecular target: Sodium-dependent dopamine transporter (Rattus norvegicus, UniProt P23977); experiment: Inhibition of [3H]WIN-35428 binding to Dopamine transporter in rat striatal synaptic membranes; format: cell membranes, Membrane
[2] = molecular target: Sodium-dependent dopamine transporter (Rattus norvegicus) (UniProt P23977); experiment: Ratio of binding affinity of E isomer to that ofZ isomer towards the dopamine transporter expressed as IC50(E)/IC50(Z)
Method in brief: (§1)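 Ratio of IC50 values for the E and Z isomers bearing the same para substituent on the 3β-phenyl ring. Both IC50s come from rat striatal membrane competition binding against 3 nM [3H]WIN 35,428, with 13 concentrations from 10^-12 to 10^-4 M and (−)-cocaine defining nonspecific binding.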

[3] = molecular target: Sodium-dependent dopamine transporter (Rattus norvegicus) (UniProt P23977); experiment: Ratio of binding affinity of E isomer to that of Z isomer towards the dopamine transporter expressed as IC50(E)/IC50(Z); method in brief: as §1

Sodium-dependent dopamine transporter, sequence (P23977 whole entry): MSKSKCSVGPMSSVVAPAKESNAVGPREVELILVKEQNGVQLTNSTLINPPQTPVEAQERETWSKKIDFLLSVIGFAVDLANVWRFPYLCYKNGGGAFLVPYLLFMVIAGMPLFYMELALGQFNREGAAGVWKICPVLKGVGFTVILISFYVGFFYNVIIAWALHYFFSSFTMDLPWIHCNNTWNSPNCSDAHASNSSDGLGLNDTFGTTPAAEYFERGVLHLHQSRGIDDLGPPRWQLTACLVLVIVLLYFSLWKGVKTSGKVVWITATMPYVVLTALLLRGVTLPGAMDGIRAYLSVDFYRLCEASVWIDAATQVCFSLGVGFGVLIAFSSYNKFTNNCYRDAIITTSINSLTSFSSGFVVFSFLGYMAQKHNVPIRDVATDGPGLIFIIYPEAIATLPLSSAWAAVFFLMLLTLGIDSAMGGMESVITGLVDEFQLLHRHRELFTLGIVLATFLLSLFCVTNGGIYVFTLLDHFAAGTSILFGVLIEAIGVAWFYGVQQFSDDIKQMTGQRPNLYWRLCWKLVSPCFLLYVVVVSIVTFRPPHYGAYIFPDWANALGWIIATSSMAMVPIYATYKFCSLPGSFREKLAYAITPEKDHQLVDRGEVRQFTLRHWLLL
Sodium-dependent dopamine transporter (Rattus norvegicus), sequence (P23977 whole entry): as above

CN1C2CCC1C(C(=O)OC/C=C\I)C(c1ccc(Cl)cc1)C2 (stereo not drawn)
IC50 [1]: 24.9 nM | Ratio [2]: 1.87

CN1C2CCC1C(C(=O)OC/C=C/I)C(c1ccccc1)C2 (stereo not drawn)
IC50 [1]: 876 nM

CN1C2CCC1C(C(=O)OC/C=C/I)C(c1ccc(F)cc1)C2 (stereo not drawn)
IC50 [1]: 567 nM

CN1C2CCC1C(C(=O)OC/C=C/I)C(c1ccc(Cl)cc1)C2 (stereo not drawn)
IC50 [1]: 46.6 nM

CN1C2CCC1C(C(=O)OC/C=C\I)C(c1ccccc1)C2 (stereo not drawn)
IC50 [1]: 308 nM | Ratio [3]: 2.84

Cc1ccc(C2CC3CCC(C2C(=O)OC/C=C/I)N3C)cc1 (stereo not drawn)
IC50 [1]: 190 nM

Cc1ccc(C2CC3CCC(C2C(=O)OC/C=C\I)N3C)cc1 (stereo not drawn)
IC50 [1]: 39.2 nM | Ratio [2]: 4.84

CN1C2CCC1C(C(=O)OC/C=C\I)C(c1ccc(F)cc1)C2 (stereo not drawn)
IC50 [1]: 356 nM | Ratio [2]: 1.59

COC(=O)C1C(c2ccc(Cl)cc2)CC2CCC1N2C/C=C/I (stereo not drawn)
IC50 [1]: 6.1 nM
